Test results as given in ChEMBL document CHEMBL1142170, “Mechanism of activation of beta-D-2'-deoxy-2'-fluoro-2'-c-methylcytidine and inhibition of hepatitis C virus NS5B RNA polymerase” (Antimicrob Agents Chemother, 2007).
Calls of active or inactive are those of the source. The rule behind the calls is not given here.

Tests used:
[1] = target: T1, Uridine-cytidine kinase 1 (Homo sapiens) (UniProt Q9HA47); experiment: Ratio of Kcat to Km for UCK1 activity expressed in Huh7 cells up to 3 mM; type: cell-based; details: Huh-7
T1 sequence (whole entry): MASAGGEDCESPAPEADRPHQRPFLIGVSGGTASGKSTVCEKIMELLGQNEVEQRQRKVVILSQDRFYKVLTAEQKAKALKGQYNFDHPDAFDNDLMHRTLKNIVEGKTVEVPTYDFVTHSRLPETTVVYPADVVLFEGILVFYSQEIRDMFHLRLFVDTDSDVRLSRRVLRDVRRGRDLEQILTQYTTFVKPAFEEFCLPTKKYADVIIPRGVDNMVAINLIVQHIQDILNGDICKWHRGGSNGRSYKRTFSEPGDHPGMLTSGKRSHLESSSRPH
How it was run: (§1)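 His-tagged human UCK-1 cloned from Huh-7 cells, assayed at 25°C by pyruvate kinase/lactate dehydrogenase coupling, NADH oxidation at 340 nm. Buffer 64 mM Tris-HCl pH 7.5, 1 mM ATP, Mg2+, phosphoenolpyruvate. Enzyme 41 nM, or 410 nM for 2′-C-methyl cytidines. Substrate concentration varied. Steady-state parameters reported as mean ± SD.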

[2] = target: T1, Uridine-cytidine kinase 1 (Homo sapiens); experiment: Activity of human UCK1 expressed in Huh7 cells assessed as phosphorylation by coupled enzyme assay; type: cell-based; details: Huh-7; how it was run: as §1
[3] = target: T1, Uridine-cytidine kinase 1 (Homo sapiens); experiment: Ratio of Kcat to Km for UCK1 activity expressed in Huh7 cells; type: cell-based; details: Huh-7; how it was run: as §1
[4] = target: T1, Uridine-cytidine kinase 1 (Homo sapiens); experiment: Activity of human UCK1 expressed in Huh7 cells assessed as phosphorylation up to 3 mM by coupled enzyme assay; type: cell-based; details: Huh-7; how it was run: as §1
[5] = tested on: Hepacivirus hominis; experiment: Ratio of Kcat to Km for HCV NS5B RNA polymerase S282T mutant
How it was run: (§2)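 Steady-state assay with purified 21-aa C-terminally truncated HCV NS5B (S282T) on minus-IRES RNA template. Conditions: 50 mM HEPES pH 7.5, 1 mM MgCl2, 0.75 mM MnCl2, 2 mM DTT, [α-32P]UTP tracer, 27°C. One NTP varied, other three held at saturating levels. Rates came from product time courses; products were dot-blotted on Hybond N+ and counted by scintillation.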

[6] = tested on: Hepacivirus hominis; experiment: Activity of HCV NS5B RNA polymerase assessed as incorporation of 32P-UMP into RNA
How it was run: (§3)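 Recombinant C-terminal 21-aa truncated HCV NS5B on minus IRES RNA template, 50 mM HEPES pH 7.5, 1 mM MgCl2, 0.75 mM MnCl2, 2 mM DTT, [α-32P]UTP, 27°C. One NTP varied, other three fixed at saturating levels. Aliquots quenched with EDTA/NaCl/citrate, product retained on Hybond N+ membrane, counted by scintillation. Rates from time-course slopes, fit for steady-state parameters.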

[7] = tested on: Hepacivirus hominis; experiment: Ratio of Kcat to Km for HCV NS5B RNA polymerase; how it was run: as §3
[8] = tested on: Hepacivirus hominis; experiment: Ratio of Ki to Km for HCV NS5B RNA polymerase
How it was run: (§4)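 Steady-state Ki against truncated NS5B (wild-type and S282T) on minus IRES template, 27°C, HEPES pH 7.5 with Mg2+/Mn2+/DTT and [α-32P]UTP. For ATP analog, UTP 10, GTP and CTP 100 μM, ATP and inhibitor varied. For CTP analogs, UTP 10, ATP and GTP 100 μM, CTP and inhibitor varied. Membrane-bound product counted, rates fit to competitive inhibition.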

[9] = tested on: Hepacivirus hominis; experiment: Inhibition of HCV NS5B RNA polymerase S282T mutant assessed as incorporation of 32P-UMP into RNA
How it was run: (§5)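 Purified 21-aa C-terminally truncated NS5B (S282T; wild type for comparison) on minus-IRES template, run in 50 mM HEPES pH 7.5 with 1 mM MgCl2, 0.75 mM MnCl2, 2 mM DTT and [α-32P]UTP at 27°C. Natural substrate and inhibitor were both varied against fixed remaining NTPs (UTP 10 μM, others 100 μM). Product was membrane-captured and counted. Ki was obtained by fitting a competitive inhibition equation.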

[10] = tested on: Hepacivirus hominis; experiment: Inhibition of HCV NS5B RNA polymerase assessed as incorporation of 32P-UMP into RNA; how it was run: as §4
[11] = tested on: Hepacivirus hominis; experiment: Ratio of Ki/Km of HCV NS5B RNA polymerase S282T mutant to Ki/Km of HCV NS5B RNA polymerase; how it was run: as §5
[12] = tested on: RNA-directed RNA polymerase (Hepacivirus hominis), O39930 [S282T]; experiment: Ratio of Ki to Km for HCV NS5B RNA polymerase S282T mutant; how it was run: as §5
[13] = tested on: C[C@@]1(F)[C@H](O)[C@@H](CO)O[C@H]1n1ccc(N)nc1=O; details: Homo sapiens; HepG2
[14] = tested on: Nc1ccn([C@@H]2O[C@H](CO)[C@@H](O)C2(F)F)c(=O)n1; details: Homo sapiens; HepG2
[15] = tested on: C[C@@H]1[C@H](O)[C@@H](CO)O[C@H]1n1ccc(N)nc1=O; details: Homo sapiens; HepG2
[16] = tested on: C[C@@]1(O)[C@H](O)[C@@H](CO)O[C@H]1n1ccc(N)nc1=O; details: Homo sapiens; HepG2
[17] = tested on: Nc1ccn([C@@H]2O[C@H](CO)[C@@H](O)[C@H]2F)c(=O)n1; details: Homo sapiens; HepG2
[18] = tested on: C[C@@]1(F)[C@H](O)[C@@H](CO)O[C@H]1n1ccc(N)nc1=O; details: Homo sapiens; HepG2; remark: listed apart in the source
[19] = tested on: Nc1ccn([C@@H]2O[C@H](CO)[C@@H](O)C2(F)F)c(=O)n1; details: Homo sapiens; HepG2; remark: listed apart in the source
[20] = tested on: C[C@@H]1[C@H](O)[C@@H](CO)O[C@H]1n1ccc(N)nc1=O; details: Homo sapiens; HepG2; remark: listed apart in the source
[21] = tested on: C[C@@]1(O)[C@H](O)[C@@H](CO)O[C@H]1n1ccc(N)nc1=O; details: Homo sapiens; HepG2; remark: listed apart in the source
[22] = tested on: Nc1ccn([C@@H]2O[C@H](CO)[C@@H](O)[C@H]2F)c(=O)n1; details: Homo sapiens; HepG2; remark: listed apart in the source
[23] = target: T1, Uridine-cytidine kinase 1 (Homo sapiens); experiment: Ratio of Kcat to Km for UCK1 activity expressed in Huh7 cells up to 1 mM; type: cell-based; details: Huh-7; how it was run: as §1
[24] = target: T1, Uridine-cytidine kinase 1 (Homo sapiens); experiment: Activity of human UCK1 expressed in Huh7 cells assessed as phosphorylation up to 1 mM by coupled enzyme assay; type: cell-based; details: Huh-7; how it was run: as §1
[25] = tested on: O=c1ccn([C@@H]2O[C@H](COP(=O)(O)OP(=O)(O)OP(=O)(O)O)[C@@H](O)[C@H]2O)c(=O)[nH]1; experiment: (§6) Activity of HCV NS5B RNA polymerase S282T assessed as incorporation of 32P-UMP into RNA; details: Hepacivirus hominis; how it was run: as §2
[26] = tested on: Nc1nc2c(c(=O)[nH]1)NCN2[C@@H]1O[C@H](COP(=O)(O)OP(=O)(O)OP(=O)(O)O)[C@@H](O)[C@H]1O; experiment: as §6; details: Hepacivirus hominis; how it was run: as §2
[27] = tested on: Nc1ncnc2c1ncn2[C@@H]1O[C@H](COP(=O)(O)OP(=O)(O)OP(=O)(O)O)[C@@H](O)[C@H]1O; experiment: as §6; details: Hepacivirus hominis; how it was run: as §2
[28] = tested on: Nc1ccn([C@@H]2O[C@H](COP(=O)(O)OP(=O)(O)OP(=O)(O)O)[C@@H](O)[C@H]2O)c(=O)n1; experiment: as §6; details: Hepacivirus hominis; how it was run: as §2
[29] = tested on: HepG2; experiment: Activity of human NDPK expressed in HepG2 cells assessed as phosphorylation by coupled enzyme assay; type: cell-based
How it was run: (§7)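 Human NDPK cloned from HepG2 cells, 216 nM, 37°C, with 1 mM ATP in Tris-HCl pH 7.5 coupled to pyruvate kinase/lactate dehydrogenase. NADH oxidation read at 340 nm. Diphosphate substrate concentration varied, Km and kcat as mean ± SD.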

[30] = tested on: HepG2; experiment: Ratio of Kcat to Km for NDPK activity expressed in HepG2 cells; type: cell-based; details: Homo sapiens; how it was run: as §7

Sequence of Deoxycytidine kinase (Homo sapiens), P27707 (P27707 whole entry): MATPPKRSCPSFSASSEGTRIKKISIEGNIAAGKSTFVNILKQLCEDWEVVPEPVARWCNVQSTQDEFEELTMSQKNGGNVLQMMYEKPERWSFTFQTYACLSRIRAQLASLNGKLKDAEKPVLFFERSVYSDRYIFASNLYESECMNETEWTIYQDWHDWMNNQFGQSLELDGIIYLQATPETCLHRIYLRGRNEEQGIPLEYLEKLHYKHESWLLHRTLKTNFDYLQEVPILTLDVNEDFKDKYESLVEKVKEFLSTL

## C[C@@]1(F)[C@H](O)[C@@H](CO)O[C@H]1n1ccc(N)nc1=O
[1]
  Activity: inactive
[2]
  Activity: inactive
[3]
  Activity: inactive
[4]
  Activity: inactive

## Nc1ncnc2c1ncn2[C@@H]1O[C@H](COP(=O)(O)OP(=O)(O)OP(=O)(O)O)[C@@H](O)[C@H]1O
[5]
  kcat/Km: 10.7 M⁻¹ s⁻¹
[6]
  Km: 2.7 µM
  kcat: 3.33e-05 s⁻¹
[7]
  kcat/Km: 12.3 M⁻¹ s⁻¹

## C[C@@]1(F)[C@H](O)[C@@H](COP(=O)(O)OP(=O)(O)OP(=O)(O)O)O[C@H]1n1ccc(N)nc1=O
[8]
  Ki/Km: 0.31
[9]
  Km: 2.7 µM
[10]
  Km: 13.7 µM
[11]
  Ratio: 3
[12]
  Ki/Km: 0.93

## Nc1ccn([C@@H]2O[C@H](COP(=O)(O)OP(=O)(O)OP(=O)(O)O)[C@@H](O)[C@H]2O)c(=O)n1
[5]
  kcat/Km: 1.32 M⁻¹ s⁻¹
[6]
  Km: 13.7 µM
  kcat: 2.53e-05 s⁻¹
[7]
  kcat/Km: 1.83 M⁻¹ s⁻¹

## Deoxycytidine kinase (Homo sapiens), P27707
[13]
  kcat/Km: 190 M⁻¹ s⁻¹
[14]
  kcat/Km: 27000 M⁻¹ s⁻¹
[15]
  kcat/Km: 1000 M⁻¹ s⁻¹
[16]
  kcat/Km: 12 M⁻¹ s⁻¹
[17]
  kcat/Km: 11000 M⁻¹ s⁻¹
[18]
  Km: 81.2 µM
  kcat: 0.016 s⁻¹
[19]
  Km: 1.4 µM
  kcat: 0.038 s⁻¹
[20]
  Km: 46.2 µM
  kcat: 0.048 s⁻¹
[21]
  Km: 914 µM
  kcat: 0.011 s⁻¹
[22]
  Km: 4.7 µM
  kcat: 0.05 s⁻¹

## Nc1ccn([C@H]2C[C@H](O)[C@@H](CO)O2)c(=O)n1
[2]
  Activity: inactive
[3]
  Activity: inactive
[23]
  Activity: inactive
[24]
  Activity: inactive

## RNA-directed RNA polymerase (Hepacivirus hominis), O39930 S282T
[25]
  Km: 0.18 µM
  kcat: 0.000125 s⁻¹
[26]
  Km: 5 µM
  kcat: 0.000198 s⁻¹
[27]
  Km: 0.26 µM
  kcat: 0.000167 s⁻¹
[28]
  Km: 2.7 µM
  kcat: 0.000214 s⁻¹

## Nc1ccn([C@@H]2O[C@H](COP(=O)(O)OP(=O)(O)O)[C@@H](O)[C@H]2O)c(=O)n1
[29]
  Km: 307 µM
  kcat: 183 s⁻¹
[30]
  kcat/Km: 600000 M⁻¹ s⁻¹

## C[C@@]1(O)[C@H](O)[C@@H](COP(=O)(O)OP(=O)(O)OP(=O)(O)O)O[C@H]1n1cnc2c(N)ncnc21
[8]
  Ki/Km: 0.56
[9]
  Km: 0.26 µM
[10]
  Km: 2.7 µM
[11]
  Ratio: 150
[12]
  Ki/Km: 84

## O=c1ccn([C@@H]2O[C@H](COP(=O)(O)OP(=O)(O)OP(=O)(O)O)[C@@H](O)[C@H]2O)c(=O)[nH]1
[5]
  kcat/Km: 11.5 M⁻¹ s⁻¹
[6]
  Km: 0.4 µM
  kcat: 2.13e-05 s⁻¹
[7]
  kcat/Km: 53.3 M⁻¹ s⁻¹

## C[C@@]1(O)[C@H](O)[C@@H](CO)O[C@H]1n1ccc(N)nc1=O
[2]
  Activity: inactive
[3]
  Activity: inactive

## C[C@@]1(O)[C@H](O)[C@@H](COP(=O)(O)OP(=O)(O)OP(=O)(O)O)O[C@H]1n1ccc(N)nc1=O
[8]
  Ki/Km: 0.12
[9]
  Km: 2.7 µM
[10]
  Km: 13.7 µM
[11]
  Ratio: 12
[12]
  Ki/Km: 1.4

## C[C@@]1(F)[C@H](O)[C@@H](COP(=O)(O)OP(=O)(O)O)O[C@H]1n1ccc(N)nc1=O
[29]
  Km: 1380 µM
  kcat: 21 s⁻¹
[30]
  kcat/Km: 15000 M⁻¹ s⁻¹
